Reference: ChEMBL document CHEMBL4613272, “Anti-HIV-Active Nucleoside Triphosphate Prodrugs” (J Med Chem, 2020)

Tests used:
[1] = Selectivity index, ratio of CC50 for human CEM cells to EC50 for HIV1 HE infected in human CEM/0 cells; conditions: CEM cells (CC50) and HIV1 HE infected CEM/0 cells (EC50)
[2] = Half life in human CEM/0 cell extracts by HPLC analysis; format: ADME, CCRF-CEM
Procedure, shortened: (§1)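 Cell extract prepared from CEM cells grown in RPMI-1640-based medium to ~3·10^6 cells/mL. Cells washed twice in cold PBS, resuspended at 10^8 cells/mL, sonicated, cleared at 10,000 rpm and stored at -80 °C. Prodrug at 6.0 mM hydrolysis solution in DMSO-d6 mixed with water and extract at 37 °C over time. Samples iced, sonicated and centrifuged; supernatant analysed by RP18 HPLC. t1/2 calculated as for chemical hydrolysis.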

[3] = Half life in pH 7.3 phosphate buffered saline by HPLC analysis; format: physicochemical
Procedure, shortened: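 Prodrug from 50 mM DMSO-d6 stock diluted to 1.9 mM with water/DMSO-d6. Reaction started by adding phosphate buffer (50 mM stock, pH 7.3). Products followed by analytical RP18 HPLC with TBAA or TEAA buffer/acetonitrile gradient.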

[4] = Prodrug conversion in human CEM/0 cell extracts assessed as gamma-(C16-ACB)-d4TTP formation by HPLC analysis; format: ADME; conditions: ccrf-cem
Procedure, shortened: as §1

[5] = Half life in pH 7.3 phosphate buffered saline in presence of pig liver esterase by HPLC analysis; format: ADME, Sus scrofa
Procedure, shortened: (§2)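 Prodrug diluted from 50 mM DMSO stock through a 6.0 mM intermediate into DMSO/50 mM PBS pH 7.3. Started with pig liver esterase (3 mg/mL solution in PBS) and shaken at 37 °C, 800 rpm. Aliquots quenched in MeOH at intervals, filtered, stored in liquid nitrogen and analysed by RP18 HPLC.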

[6] = Prodrug conversion in human CEM/0 cell extracts assessed as d4TMP formation by HPLC analysis; format: ADME; conditions: ccrf-cem
Procedure, shortened: as §1

[7] = Prodrug conversion in pH 7.3 phosphate buffered saline assessed as pig liver esterase-mediated d4TTP formation by HPLC analysis; format: ADME, Sus scrofa; conditions: in vitro
Procedure, shortened: as §2

[8] = Prodrug conversion in human CEM/0 cell extracts assessed as d4TTP formation by HPLC analysis; format: ADME; conditions: ccrf-cem
Procedure, shortened: as §1

[9] = Cytotoxicity against human CEM cells assessed as reduction in cell proliferation; format: cell-based; conditions: CEM cells (CCRF-CEM)
Procedure, shortened: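 CC50 is the compound concentration inhibiting CEM CD4+ T-cell proliferation by 50%. Mean ± SD of n=2-3 independent experiments.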

[10] = Prodrug conversion in human CEM/0 cell extracts assessed as d4TDP formation by HPLC analysis; format: ADME; conditions: ccrf-cem
Procedure, shortened: as §1

[11] = Prodrug conversion in pH 7.3 phosphate buffered saline assessed as pig liver esterase-mediated gamma-(C16-ACB)-d4TTP formation by HPLC analysis; format: ADME, Sus scrofa; conditions: in vitro
Procedure, shortened: as §2

[12] = Prodrug conversion in pH 7.3 phosphate buffered saline assessed as pig liver esterase-mediated d4TMP formation by HPLC analysis; format: ADME, Sus scrofa; conditions: in vitro
Procedure, shortened: as §2

[13] = test system: Human immunodeficiency virus 2; experiment: Antiviral activity against HIV2 ROD infected in thymidine kinase-deficient human CEM cells assessed as inhibition of virus-induced giant cell formation measured after 4 to 5 days by microscopic analysis; conditions: Human immunodeficiency virus 2, ISOLATE ROD, CCRF-CEM
[14] = test system: Human immunodeficiency virus 2; experiment: Antiviral activity against HIV2 ROD infected in human CEM/0 cells assessed as inhibition of virus-induced giant cell formation measured after 4 to 5 days by microscopic analysis; conditions: Human immunodeficiency virus 2, ISOLATE ROD, CCRF-CEM
[15] = test system: Human immunodeficiency virus 1; experiment: Antiviral activity against HIV1 HE infected in human CEM/0 cells assessed as inhibition of virus-induced giant cell formation measured after 4 to 5 days by microscopic analysis; conditions: Human immunodeficiency virus 1, HE, CCRF-CEM
[16] = Prodrug conversion in human CEM/0 cell extracts assessed as gamma-(C6-ACB)-d4TTP formation by HPLC analysis; format: ADME; conditions: ccrf-cem
Procedure, shortened: as §1

[17] = Cytotoxicity against mouse eEND.2 cells assessed as reduction in cell viability by WST-1 assay; format: cell-based; conditions: read-out: LD50 (the source's name)

| Compound | half-life [2] [h] | half-life [3] [h] | Drug metabolism [4] | half-life [5] [h] | Drug metabolism [6] | Drug metabolism [7] | Drug metabolism [8] | Drug metabolism [10] | Drug metabolism [11] | Drug metabolism [12] | EC50 [13] [µM] | EC50 [14] [µM] | EC50 [15] [µM] | Drug metabolism [16] | selectivity ratio [1] | CC50 [9] [µM] | CC50 [17] [µM] |
| --- | --- | --- | --- | --- | --- | --- | --- | --- | --- | --- | --- | --- | --- | --- | --- | --- | --- |
| CCCCCCCCCCCCOC(=O)Oc1ccc(COP(=O)(OCc2ccc(OC(=O)CCCC)cc2)OP(=O)(O)OP(=O)(O)OC[C@@H]2C=C[C@H](n3cc(C)c(=O)[nH]c3=O)O2)cc1.N.N (some centres not stated) | 1.2 | 87 |  | 0.17 |  | Metabolite_Detected |  |  |  |  | 0.073 | 0.017 | 0.04 |  | 675 | 27 |  |
| CCCCCCCCCCCCCCCCOC(=O)Oc1ccc(COP(=O)(OCc2ccc(OC(=O)CCCCCCCC)cc2)OP(=O)(O)OP(=O)(O)OC[C@@H]2C=C[C@H](n3cc(C)c(=O)[nH]c3=O)O2)cc1.N.N (some centres not stated) | 6.4 | 90 |  | 13.8 |  | Metabolite_Detected |  |  |  |  |  |  |  |  |  |  |  |
| CCCCCCCCCCCCCCCCOC(=O)Oc1ccc(COP(=O)(OCc2ccc(OC(=O)CCCC)cc2)OP(=O)(O)OP(=O)(O)OC[C@@H]2C=C[C@H](n3cc(C)c(=O)[nH]c3=O)O2)cc1.N.N (some centres not stated) | 3.7 | 74 |  | 1.6 |  | Metabolite_Detected |  |  |  |  | 0.12 |  |  |  | 656 | 21 |  |
| OCc1ccc(O)cc1 [PARAHYDROXYBENZYL ALCOHOL] |  |  |  |  |  |  |  |  |  |  |  |  |  |  |  |  | 50000 |

More lines, in order of falling EC50 [13], values ahead:

| half-life [2] [h] | half-life [3] [h] | Drug metabolism [4] | half-life [5] [h] | Drug metabolism [6] | Drug metabolism [7] | Drug metabolism [8] | Drug metabolism [10] | Drug metabolism [11] | Drug metabolism [12] | EC50 [13] [µM] | EC50 [14] [µM] | EC50 [15] [µM] | Drug metabolism [16] | Compound | selectivity ratio [1] | CC50 [9] [µM] | CC50 [17] [µM] |
| --- | --- | --- | --- | --- | --- | --- | --- | --- | --- | --- | --- | --- | --- | --- | --- | --- | --- |
| 0.94 | 84 |  | 0.51 |  | Metabolite_Detected |  |  |  |  | 1.75 | 0.24 | 0.57 |  | CCCCCCCCCCCCOC(=O)Oc1ccc(COP(=O)(OCc2ccc(OC(=O)OCC)cc2)OP(=O)(O)OP(=O)(O)OC[C@@H]2C=C[C@H](n3cc(C)c(=O)[nH]c3=O)O2)cc1.N.N (some centres not stated) | 112 | 64 |  |
| 2.5 | 95 |  |  |  | Metabolite_Detected |  |  |  |  | 0.21 | 0.07 | 0.3 | Metabolite_Detected | CCCCCCCCCCCC(=O)Oc1ccc(COP(=O)(OCc2ccc(OC(=O)OCCCCCC)cc2)OP(=O)(O)OP(=O)(O)OC[C@@H]2C=C[C@H](n3cc(C)c(=O)[nH]c3=O)O2)cc1.N.N (some centres not stated) | 137 | 41 |  |
| 1.9 | 83 | Metabolite_Detected | 4.7 | Metabolite_Detected | Metabolite_Detected | Metabolite_Notdetected | Metabolite_Detected | Metabolite_Detected | Metabolite_Notdetected | 0.11 |  |  |  | CCCCCCCCCCCCCCCCOC(=O)Oc1ccc(COP(=O)(OCc2ccc(OC(=O)CC)cc2)OP(=O)(O)OP(=O)(O)OC[C@@H]2C=C[C@H](n3cc(C)c(=O)[nH]c3=O)O2)cc1.N.N (some centres not stated) | 1260 | 34 |  |
